# From ChEMBL document CHEMBL4330094, “Potent Metabolic Sialylation Inhibitors Based on C-5-Modified Fluorinated Sialic Acids” (J Med Chem, 2019)
# Calls of active or inactive are those of the source. The rule behind the calls is not given here.
# Columns and labels:
# [1] = Inhibition of sialyltransferase in mouse B16F10 cells assessed as decrease in lectin binding after 3 days by biotinylated MAL2 lectin and streptavidin-PE based flow cytometry; format: cell-based
# In short: (§1)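 Each cell line was incubated 3 days with increasing compound concentrations or equivalent DMSO. Cells were stained with biotinylated MALII (5 µg/ml) in carbo-free blocking buffer with 1 mM CaCl/MgCl for 45-60 min at 4 °C, washed in PBS/1% BSA/0.02% azide, then stained with streptavidin-PE for 20 min at 4 °C. For flow cytometry, MFI was normalized to control as % lectin binding.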
# [2] = Inhibition of sialyltransferase in human THP1 cells assessed as decrease in lectin binding after 3 days by biotinylated MAL2 lectin and streptavidin-PE based flow cytometry; format: cell-based; in short: as §1
# [3] = Inhibition of sialyltransferase in HEK293 cells assessed as decrease in lectin binding after 3 days by biotinylated MAL2 lectin and streptavidin-PE based flow cytometry; format: cell-based, Homo sapiens; in short: as §1
# [4] = Inhibition of sialyltransferase in human HeLa cells assessed as decrease in lectin binding after 3 days by biotinylated MAL2 lectin and streptavidin-PE based flow cytometry; format: cell-based; in short: as §1
# [5] = Inhibition of sialyltransferase in mouse 9464D cells assessed as decrease in lectin binding after 3 days by biotinylated MAL2 lectin and streptavidin-PE based flow cytometry; format: cell-based; in short: as §1
# [6] = Inhibition of sialyltransferase in mouse EL4 cells assessed as decrease in lectin binding after 3 days by biotinylated MAL2 lectin and streptavidin-PE based flow cytometry; format: cell-based; in short: as §1
# B16-F10 [7] = experiment: Relative inhibitory potency, ratio of SiaFAc to compound EC50 for inhibition of sialyltransferase in mouse B16-F10 cells; format: cell-based
# B16-F10 [8] = experiment: Cytotoxicity against mouse B16F10 cells assessed as reduction in metabolic activity at <51.2 uM after 3 days by MTT assay; format: ADME, cell-based; details: b16-f10, 72 h
# B16-F10 [9] = experiment: Cytotoxicity against mouse B16F10 cells assessed as reduction in metabolic activity at 204.8 uM after 3 days by MTT assay; format: ADME, cell-based; details: b16-f10, 72 h
# B16-F10 [10] = experiment: Effect on total cell surface glycosylation in mouse B16F10 cells assessed as inhibition of biotinylated PHA-L lectin binding at 102.4 uM after 3 days by flow cytometry; format: cell-based; details: b16-f10, 72 h
# In short: (§2)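 B16-F10 cells were exposed 3 days to 102.4 µM compound or DMSO. Staining used biotinylated lectins (AAL 5, PNA 5, GSL-I 1, LCA 1, PHA-L 1, PSA 1, SJA 1, WGA 1 µg/ml) in carbo-free blocking buffer with 1 mM CaCl and 1 mM MgCl for 45-60 min at 4 °C, then streptavidin-PE for 20 min at 4 °C. Flow cytometry read-out was MFI, mean ± SEM from two independent experiments.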
# B16-F10 [11] = experiment: Effect on total cell surface glycosylation in mouse B16F10 cells assessed as inhibition of biotinylated PNA lectin binding at 102.4 uM after 3 days by flow cytometry; format: cell-based; details: b16-f10, 72 h; in short: as §2
# B16-F10 [12] = experiment: Effect on total cell surface glycosylation in mouse B16F10 cells assessed as inhibition of biotinylated AAL-lectin binding at 102.4 uM after 3 days by flow cytometry; format: cell-based; details: b16-f10, 72 h; in short: as §2
# B16-F10 [13] = experiment: Effect on total cell surface glycosylation in mouse B16F10 cells assessed as inhibition of biotinylated LCA-lectin binding at 102.4 uM after 3 days by flow cytometry; format: cell-based; details: b16-f10, 72 h; in short: as §2
# B16-F10 [14] = experiment: Effect on total cell surface glycosylation in mouse B16F10 cells assessed as inhibition of biotinylated GSL1-lectin binding at 102.4 uM after 3 days by flow cytometry; format: cell-based; details: b16-f10, 72 h; in short: as §2
# B16-F10 [15] = experiment: Effect on total cell surface glycosylation in mouse B16F10 cells assessed as inhibition of biotinylated WGA-lectin binding at 102.4 uM after 3 days by flow cytometry; format: cell-based; details: b16-f10, 72 h; in short: as §2
# B16-F10 [16] = experiment: Effect on total cell surface glycosylation in mouse B16F10 cells assessed as inhibition of biotinylated SJA-lectin binding at 102.4 uM after 3 days by flow cytometry; format: cell-based; details: b16-f10, 72 h; in short: as §2
# B16-F10 [17] = experiment: Effect on total cell surface glycosylation in mouse B16F10 cells assessed as inhibition of biotinylated PSA-lectin binding at 102.4 uM after 3 days by flow cytometry; format: cell-based; details: b16-f10, 72 h; in short: as §2
# B16-F10 [18] = experiment: Inhibition of sialyltransferase in mouse B16-F10 cells assessed as recovery time for sialylation at 51.2 uM pretreated for 3 days followed by washing and re-seeding and measured after 6 days by biotinylated MAL2 lectin-based flow cytometry; format: cell-based
# In short: (§3)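 B16-F10 cells were pretreated 3 days with 25.6 or 51.2 µM compound or DMSO, washed, reseeded, and sampled daily for 6 days. They were stained with biotinylated MALII (5 µg/ml, 45-60 min, 4 °C) plus streptavidin-PE. Flow cytometry MFI was normalized to control as % lectin binding.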
# B16-F10 [19] = experiment: Inhibition of sialyltransferase in mouse B16-F10 cells assessed as recovery time for sialylation at 25.6 uM pretreated for 3 days followed by washing and re-seeding and measured after 6 days by biotinylated MAL2 lectin-based flow cytometry; format: cell-based; in short: as §3
SMILES,EC50 [1] [µM],EC50 [2] [µM],EC50 [3] [µM],EC50 [4] [µM],EC50 [5] [µM],EC50 [6] [µM],Ratio EC50 (B16-F10 [7]),Activity (B16-F10 [8]),Activity (B16-F10 [9]),Activity (B16-F10 [10]),Activity (B16-F10 [11]),Activity (B16-F10 [12]),Activity (B16-F10 [13]),Activity (B16-F10 [14]),Activity (B16-F10 [15]),Activity (B16-F10 [16]),Activity (B16-F10 [17]),TIME (B16-F10 [18]) [h],sialylation recovery time (B16-F10 [19])
COC(=O)C1(OC(C)=O)O[C@@H]([C@H](OC(C)=O)[C@@H](COC(C)=O)OC(C)=O)[C@H](NC(=O)OCC(C)C)[C@@H](OC(C)=O)[C@H]1F (some centres not stated),3.33,0.5,11.4,5.15,24.4,51.8,8,Non-Toxic,Non-Toxic,Non-Toxic,Non-Toxic,Non-Toxic,Non-Toxic,Non-Toxic,Non-Toxic,Non-Toxic,Non-Toxic,120 to 144,Active
CCCCOC(=O)N[C@H]1[C@H]([C@H](OC(C)=O)[C@@H](COC(C)=O)OC(C)=O)OC(OC(C)=O)(C(=O)OC)[C@H](F)[C@@H]1OC(C)=O (some centres not stated),7.45,–,–,–,–,–,4,–,–,–,–,–,–,–,–,–,–,–,–
COC(=O)C1(OC(C)=O)O[C@@H]([C@H](OC(C)=O)[C@@H](COC(C)=O)OC(C)=O)[C@H](NC(=O)CN=[N+]=[N-])[C@@H](OC(C)=O)[C@H]1F (some centres not stated),19.9,10.9,45.6,80.6,> 102,> 102,1,Non-Toxic,Non-Toxic,Non-Toxic,Non-Toxic,Non-Toxic,Non-Toxic,Non-Toxic,Non-Toxic,Non-Toxic,Non-Toxic,48 to 72,Active
COCCOC(=O)N[C@H]1[C@H]([C@H](OC(C)=O)[C@@H](COC(C)=O)OC(C)=O)OC(OC(C)=O)(C(=O)OC)[C@H](F)[C@@H]1OC(C)=O (some centres not stated),25.5,–,–,–,–,≥ 50,1,–,–,–,–,–,–,–,–,–,–,–,–
C=CCOC(=O)N[C@H]1[C@H]([C@H](OC(C)=O)[C@@H](COC(C)=O)OC(C)=O)OC(OC(C)=O)(C(=O)OC)[C@H](F)[C@@H]1OC(C)=O (some centres not stated),1.39,0.41,1.83,1.77,6.91,39.9,19,Non-Toxic,Non-Toxic,Non-Toxic,Non-Toxic,Non-Toxic,Non-Toxic,Non-Toxic,Non-Toxic,Non-Toxic,Non-Toxic,120 to 144,Active
COC(=O)C1(OC(C)=O)O[C@@H]([C@H](OC(C)=O)[C@@H](COC(C)=O)OC(C)=O)[C@H](NC(=O)OCc2ccccc2)[C@@H](OC(C)=O)[C@H]1F (some centres not stated),14.5,–,–,–,–,–,2,–,–,–,–,–,–,–,–,–,–,–,–
COC(=O)C1(OC(C)=O)O[C@@H]([C@H](OC(C)=O)[C@@H](COC(C)=O)OC(C)=O)[C@H](NC(=O)CCl)[C@@H](OC(C)=O)[C@H]1F (some centres not stated),18,–,–,–,–,–,1,–,–,–,–,–,–,–,–,–,–,48 to 72,–
COC(=O)C1(OC(C)=O)O[C@@H]([C@H](OC(C)=O)[C@@H](COC(C)=O)OC(C)=O)[C@H](NC(=O)COC(C)=O)[C@@H](OC(C)=O)[C@H]1F (some centres not stated),4.98,4.24,53.6,16.6,> 102,> 102,5,Non-Toxic,Non-Toxic,Non-Toxic,Non-Toxic,Non-Toxic,Non-Toxic,Non-Toxic,Non-Toxic,Non-Toxic,Non-Toxic,48 to 72,Active
COC(=O)C1(OC(C)=O)O[C@@H]([C@H](OC(C)=O)[C@@H](COC(C)=O)OC(C)=O)[C@H](NC(=O)OCCF)[C@@H](OC(C)=O)[C@H]1F (some centres not stated),1.25,–,–,–,–,–,21,–,–,–,–,–,–,–,–,–,–,–,–
COC(=O)N[C@H]1[C@H]([C@H](OC(C)=O)[C@@H](COC(C)=O)OC(C)=O)OC(OC(C)=O)(C(=O)OC)[C@H](F)[C@@H]1OC(C)=O (some centres not stated),4.89,1.98,3.31,6.33,18.3,59.2,5,Non-Toxic,Non-Toxic,Non-Toxic,Non-Toxic,Non-Toxic,Non-Toxic,Non-Toxic,Non-Toxic,Non-Toxic,Non-Toxic,120 to 144,Active
COC(=O)C1(OC(C)=O)O[C@@H]([C@H](OC(C)=O)[C@@H](COC(C)=O)OC(C)=O)[C@H](NC(=O)OC(C)(C)C)[C@@H](OC(C)=O)[C@H]1F (some centres not stated),3.48,1.28,10.4,12.8,36.5,54.6,8,Non-Toxic,Non-Toxic,Non-Toxic,Non-Toxic,Non-Toxic,Non-Toxic,Non-Toxic,Non-Toxic,Non-Toxic,Non-Toxic,120 to 144,Active
COC(=O)C1(OC(C)=O)O[C@@H]([C@H](OC(C)=O)[C@@H](COC(C)=O)OC(C)=O)[C@H](NC(=O)OCC(Cl)(Cl)Cl)[C@@H](OC(C)=O)[C@H]1F (some centres not stated),3.83,–,–,–,–,–,7,–,–,–,–,–,–,–,–,–,–,–,–
COC(=O)C1(OC(C)=O)O[C@@H]([C@H](OC(C)=O)[C@@H](COC(C)=O)OC(C)=O)[C@H](NC(=O)C(F)(F)F)[C@@H](OC(C)=O)[C@H]1F (some centres not stated),14.3,3.3,42.8,25.5,46.5,> 102,2,Non-Toxic,Non-Toxic,Non-Toxic,Non-Toxic,Non-Toxic,Non-Toxic,Non-Toxic,Non-Toxic,Non-Toxic,Non-Toxic,48 to 72,Active
